# Compounds with a hit are over-represented: about 3.6% of the library has one in this group of screens.
# UCH37 inh – inhibitors of human UCH37 deubiquitinase, primary screen, biochemical, Ub-AMC cleavage, fluorescence | Ubiquitin carboxyl-terminal hydrolase isozyme L5 (Homo sapiens), Q9Y5K5 | purified proteasome/UCH37 | inhibition, % (test concentration not listed) | 0.33% of 330,000 active | AID 588478, 2011;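 active means mean inhibition over replicate wells above about 20%, limit read from the data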
#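 Material: human UCH37 enzyme supplied as purified proteasome complex. Measure: % inhibition of Ub-AMC cleavage fluorescence. Medium: pH 7.4 Tris-HCl (50 mM) with ovalbumin, ATP-MgCl2, DTT. Times: 30 min preincubation with enzyme, 25 min cleavage at room temperature. Detection: AMC fluorescence intensity at 355/460 nm.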
# NadD block – inhibitors of S. aureus NadD, primary screen, biochemical, colorimetric, uHTS. purified NadD enzyme, colorimetric absorbance read-out. AID 602399, 2012. Nicotinate-nucleotide adenylyltransferase NadD (Staphylococcus aureus N315). 0.78% of 360,000 active. inhibition, % at 20 µM; in the data active means inhibition above about 26%
# SENP1 inh – human SENP1 catalytic domain inhibitors, primary screen, biochemical, FRET, uHTS. 0.21% of 360,000 active. inhibition, % at 10 µM. Sentrin-specific protease 1 (Homo sapiens), Q9P0U3. recombinant SENP1 catalytic domain, CyPet-SUMO1-YPet FRET cleavage. AID 624204, 2012;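 active means inhibition at least 30% at 10 µM, raw YFP signal under a set limit, fluorescence ratio 0.5 to 1.5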
# Target sequence (Q9P0U3 419-644 limits assumed): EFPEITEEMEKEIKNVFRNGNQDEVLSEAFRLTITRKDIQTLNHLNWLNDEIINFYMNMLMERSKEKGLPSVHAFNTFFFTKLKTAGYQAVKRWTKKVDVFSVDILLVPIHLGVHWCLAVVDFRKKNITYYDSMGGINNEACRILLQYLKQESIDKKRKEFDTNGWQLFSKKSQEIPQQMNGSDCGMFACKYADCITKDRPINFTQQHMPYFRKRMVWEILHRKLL
#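 Compound: 10 µM single point, 0.5% DMSO; Test system: hSENP1 catalytic domain, recombinant; Timing: 50 min reaction at room temperature; Technique: FRET, CFP and YFP emission; Control set: no-enzyme wells low, DMSO-plus-enzyme wells high control.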
# ATG4B inhibitor – ATG4B protease inhibitors, primary screen, biochemical, fluorescence, uHTS; Cysteine protease ATG4B (Homo sapiens), Q9Y4P1; inhibition, % at 8.33 µM; AID 504462, 2011; 0.51% of 340,000 active; ATG4B cleavage of LC3-PLA2, NBD-HPC fluorescence, 1 h; in the data active means inhibition above about 40%
# GRIN3A LBD mod – binders of NR3A ligand-binding domain, primary screen, biophysical, differential scanning fluorimetry, uHTS | NR3A LBD differential scanning fluorimetry, Tm shift; 0% = protein alone, 100% = glycine-bound protein | Tm shift relative to glycine control, % at 25 µM | 2.5% of 340,000 active;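 active means melting temperature shift of at least 10% of the positive control shift, at one fixed dose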
# ATG4B conf – ATG4B protease inhibitors, retest, confirmation, biochemical, fluorescence, single concentration; shares compounds with ATG4B inhibitor; inhibition, % at 8.33 µM; AID 504757, 2011; 92% of 320 active; ATG4B protease fluorescent substrate cleavage assay; in the data active means inhibition above about 39%
# PLA2 counter – PLA2 enzyme inhibition, counter-screen for ATG4B inhibitor project, biochemical, single concentration, uHTS hits; shares compounds with ATG4B inhibitor; 66% of 1,600 active; inhibition, % at 8.33 µM; purified PLA2, NBD-C6-HPC fluorescence, 45 min; in the data active means inhibition above about 50%
# Target sequence (P04054 whole entry, looked up): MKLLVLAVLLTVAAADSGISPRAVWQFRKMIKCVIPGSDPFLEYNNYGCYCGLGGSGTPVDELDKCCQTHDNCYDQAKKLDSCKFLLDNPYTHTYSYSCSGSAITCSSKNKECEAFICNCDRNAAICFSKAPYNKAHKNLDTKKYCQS
# Hits are given with their value; – = inactive; · = not tested or not shown.
SMILES,UCH37 inh,NadD block,SENP1 inh,ATG4B inhibitor,GRIN3A LBD mod,PLA2 counter,others
Cc1ccc(C=NNC(=O)c2cc(C)oc2C)cc1,–,·,·,·,·,·,
OCC1OC(Oc2cccc3ccccc23)C(O)C(O)C1O (configuration not stated),–,–,–,–,–,·,
Cc1cc(C)cc(OC(C)c2ccnc3nc(N=CN(C)C)nn23)c1 (configuration not stated),–,·,·,·,·,·,
Cc1c(Cl)c([N+](=O)[O-])nn1CCCC(=O)Nc1cc(Oc2ccccc2)cc([N+](=O)[O-])c1,–,–,–,89,18,88,
Oc1c(Br)cc(Br)cc1C=Nc1ccc2c(c1)OCO2,–,–,–,62.8,–,–,ATG4B conf=48.2
O=C1NC(=S)/C(=C\c2ccc(-c3ccccc3Cl)o2)S1,–,–,–,65.0,–,–,
Cc1cc(-c2onc(C)c2C(=O)NN=Cc2ccccc2)no1,–,·,·,·,·,·,
CCOC(=O)C(=NNc1ccc(OC)cc1)c1csc(Nc2ccccc2)n1,–,·,·,·,·,·,
CCN1CCc2nc3sc(C(=O)N4CCc5ccccc5C4)c(N)c3cc2C1,–,–,–,–,–,·,
O=S(=O)(Nc1ncnc2sc3c(c12)CCC3)c1ccc2ccccc2c1,–,–,–,40.9,–,55.7,
O=C(NC1CCCC1)c1ccccc1OCc1ccccc1,–,–,–,66,–,73,
CC(Cn1nnc([N+](=O)[O-])n1)=NNC(=O)c1ccccc1O,–,·,·,·,·,·,
CCOC(=O)c1c(CC(C)C)csc1N=CC1C(=O)CCCC1=O,–,·,·,·,·,·,
O=C(O)c1cc(O)c2c(c1)[C@@H]([C@H]1c3cc(C(=O)O)cc(O)c3C(=O)c3c(O[C@@H]4O[C@H](CO)[C@@H](O)[C@H](O)[C@H]4O)cccc31)c1cccc(O[C@@H]3O[C@H](CO)[C@@H](O)[C@H](O)[C@H]3O)c1C2=O,–,·,·,47,–,–,
CCn1nc([N+](=O)[O-])c(C(C#N)c2nc3ccccc3n2C)c(Cl)c1=O (configuration not stated),–,–,–,71.7,–,74.7,
COC(=O)c1cc(Br)ccc1NC(=O)Nc1ccccc1,–,–,–,–,–,·,
Cc1c(Cl)cccc1NC(=S)NCc1cccs1,–,–,–,57.1,–,68.8,
CCn1cc(C(=O)OCc2cccc(Br)c2)c(=O)c2ccc(C)nc21,–,–,–,46,–,53,
CCC(C)(C)C1CCc2c(sc(NC(=O)c3ccccc3C(=O)O)c2C#N)C1 (configuration not stated),–,–,–,71,–,87,
CSc1n[nH]c2nc3c(c(=O)n12)C1(CCCCC1)Cc1ccccc1-3,–,–,–,42.0,–,–,ATG4B conf=45.9
CC1CCN(c2cc(N3CCOCC3)c([N+](=O)[O-])cc2F)CC1,–,–,–,–,–,·,
Cc1sc2nc(C3CC3)nc(N3CCN(C(=O)c4ccccc4F)CC3)c2c1C,–,–,–,54,–,71,
O=C(OCC(=O)N1CCCCC1)c1ccccc1SCC(=O)N1CCCCC1,–,–,–,–,–,·,
C=C(C)Cn1c(SCC(=O)N/N=C/c2c(O)ccc3ccccc23)nc2ccccc2c1=O,·,34.8,–,40.6,–,–,ATG4B conf=56.5
CCOC(=O)C(=O)NCc1ccc(/C=C2/N=C(C)C(C(=O)OCC)=C2O)o1,–,–,–,–,–,·,
O=C(Cc1sc(-c2ccccc2Cl)nc1-c1ccccc1)Nc1ccccc1,–,–,–,–,–,·,
Cc1ccc(C=NNC(=O)C2CC(=O)N(c3ccccc3)C2)s1 (configuration not stated),–,·,·,·,·,·,
